# Test results: ChEMBL document CHEMBL4392823, “Potassium channel blocking 1,2-bis(aryl)ethane-1,2-diamines active as antiarrhythmic agents” (Bioorg Med Chem Lett, 2019)
# Columns and labels:
# [1] = Renal clearance in dog; type: ADME, Canis lupus familiaris; details: in vivo
# [2] = Drug excretion in dog urine; type: ADME, Canis lupus familiaris; details: read-out: Drug excretion
# [3] = Plasma clearance in dog; type: ADME, Canis lupus familiaris
# [4] = target: T1, Potassium voltage-gated channel subfamily A member 5 (Homo sapiens, UniProt P22460); assay: Inhibition of recombinant human Kv1.5 expressed in CHO cells by IonWork high-throughput electrophysiology assay; type: cell-based
# T1 sequence (P22460 whole entry): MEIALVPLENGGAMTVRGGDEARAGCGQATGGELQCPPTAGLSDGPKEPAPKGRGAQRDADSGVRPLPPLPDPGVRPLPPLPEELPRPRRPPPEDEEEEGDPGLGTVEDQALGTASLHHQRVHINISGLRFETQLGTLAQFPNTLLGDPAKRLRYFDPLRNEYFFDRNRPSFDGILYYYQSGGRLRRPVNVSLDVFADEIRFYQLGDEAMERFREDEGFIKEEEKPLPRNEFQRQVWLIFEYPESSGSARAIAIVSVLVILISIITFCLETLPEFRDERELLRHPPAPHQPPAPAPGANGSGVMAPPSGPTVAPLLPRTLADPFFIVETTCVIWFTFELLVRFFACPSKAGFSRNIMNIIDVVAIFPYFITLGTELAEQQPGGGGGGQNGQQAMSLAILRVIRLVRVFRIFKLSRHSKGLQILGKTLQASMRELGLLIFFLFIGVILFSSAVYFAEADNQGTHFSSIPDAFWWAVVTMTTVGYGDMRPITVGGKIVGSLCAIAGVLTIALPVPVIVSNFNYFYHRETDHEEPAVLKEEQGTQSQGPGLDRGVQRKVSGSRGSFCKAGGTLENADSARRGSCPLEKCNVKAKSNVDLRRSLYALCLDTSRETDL
# How it was run: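 Kv1.5 current recorded in CHO cells by IonWorks HT automated electrophysiology. IC50 is the average of 2 measurements unless n=1 is noted.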
# Oryctolagus cuniculus = assay: Antiarrhythmic activity in iv dosed anesthetized rabbit assessed as free compound plasma exposure which prolongs the right atrial effective refractory period by 20 milliseconds measured after 20 mins by electrophysiological analysis; type: functional
# How it was run: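 Anesthetized rabbits received increasing intravenous infusions of test compound. Right atrial effective refractory period was measured 20 min after each dose. Value is the free plasma exposure giving a 20 ms RAERP prolongation.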
# [5] = Stability in human liver microsomes assessed as formation of iminium ions; type: ADME, Microsome
# [6] = target: Voltage-gated inwardly rectifying potassium channel KCNH2 (Homo sapiens, UniProt Q12809); assay: Inhibition of human ERG
# Chain of Voltage-gated inwardly rectifying potassium channel KCNH2 (Q12809 whole entry): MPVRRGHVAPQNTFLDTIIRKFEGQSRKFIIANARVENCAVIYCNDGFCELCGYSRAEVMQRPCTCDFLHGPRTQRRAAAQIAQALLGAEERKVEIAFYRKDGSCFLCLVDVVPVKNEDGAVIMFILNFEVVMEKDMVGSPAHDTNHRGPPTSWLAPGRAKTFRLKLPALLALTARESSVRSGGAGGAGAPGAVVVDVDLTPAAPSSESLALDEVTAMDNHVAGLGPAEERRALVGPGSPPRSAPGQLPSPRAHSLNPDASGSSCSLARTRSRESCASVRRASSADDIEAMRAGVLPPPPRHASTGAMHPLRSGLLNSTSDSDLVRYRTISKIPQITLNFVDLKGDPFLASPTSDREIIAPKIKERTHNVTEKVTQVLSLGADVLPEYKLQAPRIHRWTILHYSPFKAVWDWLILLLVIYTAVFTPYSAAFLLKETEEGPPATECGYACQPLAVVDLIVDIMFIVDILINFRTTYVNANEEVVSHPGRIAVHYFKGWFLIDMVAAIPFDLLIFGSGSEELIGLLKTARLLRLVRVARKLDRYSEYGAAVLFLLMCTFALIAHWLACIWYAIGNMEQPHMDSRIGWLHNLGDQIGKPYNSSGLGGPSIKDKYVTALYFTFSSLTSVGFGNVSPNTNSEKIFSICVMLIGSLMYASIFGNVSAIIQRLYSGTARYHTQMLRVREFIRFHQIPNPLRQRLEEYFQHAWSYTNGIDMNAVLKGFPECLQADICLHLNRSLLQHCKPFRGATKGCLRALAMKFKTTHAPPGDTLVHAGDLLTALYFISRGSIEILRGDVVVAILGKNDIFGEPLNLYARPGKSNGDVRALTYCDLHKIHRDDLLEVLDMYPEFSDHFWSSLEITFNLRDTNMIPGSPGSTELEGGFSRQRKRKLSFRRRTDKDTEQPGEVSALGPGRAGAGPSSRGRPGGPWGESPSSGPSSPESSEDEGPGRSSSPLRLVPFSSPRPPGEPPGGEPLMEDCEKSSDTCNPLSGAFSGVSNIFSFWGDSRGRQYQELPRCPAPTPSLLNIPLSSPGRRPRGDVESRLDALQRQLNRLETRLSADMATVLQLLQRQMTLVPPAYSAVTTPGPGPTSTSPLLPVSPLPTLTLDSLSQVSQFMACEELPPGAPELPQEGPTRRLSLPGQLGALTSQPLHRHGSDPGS
# Cytochrome P450 3A4 = Cytochrome P450 3A4 (Homo sapiens, UniProt P08684); assay: Drug metabolism in human hepatocytes assessed as CYP3A4-mediated drug metabolism; type: ADME, cell-based
# Chain of Cytochrome P450 3A4 (P08684 whole entry): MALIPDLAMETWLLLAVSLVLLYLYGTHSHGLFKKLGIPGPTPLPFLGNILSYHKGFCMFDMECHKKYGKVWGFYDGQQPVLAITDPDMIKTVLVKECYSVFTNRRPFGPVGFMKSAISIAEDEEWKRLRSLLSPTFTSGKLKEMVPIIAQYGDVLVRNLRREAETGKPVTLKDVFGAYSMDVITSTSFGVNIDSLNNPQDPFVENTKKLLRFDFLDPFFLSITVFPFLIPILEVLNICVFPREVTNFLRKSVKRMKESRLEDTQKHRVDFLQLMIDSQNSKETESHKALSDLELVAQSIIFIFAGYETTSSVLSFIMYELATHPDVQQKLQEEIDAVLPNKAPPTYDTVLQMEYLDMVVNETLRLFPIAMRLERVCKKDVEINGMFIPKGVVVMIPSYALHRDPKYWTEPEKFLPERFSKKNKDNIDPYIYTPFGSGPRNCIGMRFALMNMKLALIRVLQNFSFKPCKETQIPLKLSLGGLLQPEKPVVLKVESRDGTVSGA
# [7] = target: Potassium voltage-gated channel subfamily E member 1 (Homo sapiens, UniProt P15382); assay: Inhibition of IKs (unknown origin)
# [8] = Intrinsic clearance in human liver microsomes; type: ADME, Microsome; details: read-out: CLH
# [9] = Lipophilicity, log D of the compound by chromatographic method; type: physicochemical
# How it was run: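 Lipophilicity (log D) measured by a chromatographic method.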
# Cytochrome P450 2D6 = Cytochrome P450 2D6 (Homo sapiens, UniProt P10635); assay: Inhibition of CYP2D6 (unknown origin); type: ADME
# Chain of Cytochrome P450 2D6 (P10635 whole entry): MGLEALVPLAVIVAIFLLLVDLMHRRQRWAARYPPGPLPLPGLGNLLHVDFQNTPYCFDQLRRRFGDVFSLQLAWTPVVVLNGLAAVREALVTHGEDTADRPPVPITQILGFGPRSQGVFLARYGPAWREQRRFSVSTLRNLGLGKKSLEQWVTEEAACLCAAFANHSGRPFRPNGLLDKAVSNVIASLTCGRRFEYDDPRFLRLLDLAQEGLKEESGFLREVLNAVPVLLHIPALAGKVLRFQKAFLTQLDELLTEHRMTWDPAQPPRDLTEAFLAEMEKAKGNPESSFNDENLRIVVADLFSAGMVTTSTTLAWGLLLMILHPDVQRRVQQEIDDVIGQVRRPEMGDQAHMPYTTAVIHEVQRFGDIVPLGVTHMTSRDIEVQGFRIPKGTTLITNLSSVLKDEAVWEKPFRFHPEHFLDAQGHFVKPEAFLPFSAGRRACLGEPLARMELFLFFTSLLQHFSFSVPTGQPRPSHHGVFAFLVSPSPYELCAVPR
# [10] = Dissociation constant, pKa of the compound; type: physicochemical
# [11] = Free drug level in rat brain at 2 umol/kg/hr administered for 4 hrs; type: ADME, tissue-based; details: in vivo
# How it was run: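 Rats received a continuous intravenous infusion at 2 μmol/kg/h for 4 h. Total brain and plasma concentrations were measured at steady state. Free levels were calculated from measured unbound fractions in brain and plasma, and free brain exposure was expressed relative to free plasma exposure.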
# [12] = target: T2, G protein-activated inward rectifier potassium channel 4 (Homo sapiens, UniProt P48544); assay: Inhibition of Kir3.4 (unknown origin)
# T2 sequence (P48544 whole entry): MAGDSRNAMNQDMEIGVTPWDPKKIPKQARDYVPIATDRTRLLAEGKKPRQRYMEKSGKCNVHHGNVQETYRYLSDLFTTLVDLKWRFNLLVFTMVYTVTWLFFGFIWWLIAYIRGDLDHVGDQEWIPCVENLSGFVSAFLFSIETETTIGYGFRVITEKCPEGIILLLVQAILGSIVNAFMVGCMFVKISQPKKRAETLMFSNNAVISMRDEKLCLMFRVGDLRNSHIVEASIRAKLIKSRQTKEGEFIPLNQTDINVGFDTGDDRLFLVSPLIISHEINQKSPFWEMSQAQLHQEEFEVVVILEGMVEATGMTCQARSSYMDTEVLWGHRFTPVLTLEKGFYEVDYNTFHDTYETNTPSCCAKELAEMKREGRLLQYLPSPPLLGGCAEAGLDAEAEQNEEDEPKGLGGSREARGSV
# hERG (KCNH2) = hERG (KCNH2) (Homo sapiens, UniProt Q12809); assay: Inhibition of human ERG at 33 uM relative to control
# Chain of hERG (KCNH2) (Q12809 whole entry): as the sequence (Q12809 whole entry) above
# [13] = target: T1, Potassium voltage-gated channel subfamily A member 5; assay: Inhibition of Kv1.5 in human atrial myocytes assessed as blockade of Ikur current; type: cell-based
# [14] = target: T3, Glutamate [NMDA] receptor (Homo sapiens) (UniProt Q05586+Q12879+Q13224+O15399+O60391+Q14957+Q8TCU5); assay: Inhibition of NMDA receptor glycine binding site (unknown origin) at 10 uM relative to control; type: protein-complex assay
# [15] = target: Sodium channel protein type 5 subunit alpha (Homo sapiens, UniProt Q14524); assay: Inhibition of Nav1.5 (unknown origin)
# [16] = target: T3, Glutamate [NMDA] receptor (Homo sapiens); assay: Inhibition of NMDA receptor phencyclidine binding site (unknown origin) at 10 uM relative to control; type: protein-complex assay
# Canis familiaris = species on record: Canis familiaris; assay: Antiarrhythmic activity in rapid atrial pacing dog model of atrial fibrillation assessed as unbound plasma concentration required to convert atrial fibrillation to sinus rhythm; type: functional, Canis lupus familiaris
# How it was run: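 Rapid atrial pacing dog model of AF (n=12). Read-out was conversion of AF to sinus rhythm, with the unbound plasma concentration at conversion reported as mean ± spread.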
# [17] = target: T4, A-type voltage-gated potassium channel KCND3 (Homo sapiens, UniProt Q9UK17); assay: Inhibition of Kv4.3 (unknown origin)
# T4 sequence (Q9UK17 whole entry): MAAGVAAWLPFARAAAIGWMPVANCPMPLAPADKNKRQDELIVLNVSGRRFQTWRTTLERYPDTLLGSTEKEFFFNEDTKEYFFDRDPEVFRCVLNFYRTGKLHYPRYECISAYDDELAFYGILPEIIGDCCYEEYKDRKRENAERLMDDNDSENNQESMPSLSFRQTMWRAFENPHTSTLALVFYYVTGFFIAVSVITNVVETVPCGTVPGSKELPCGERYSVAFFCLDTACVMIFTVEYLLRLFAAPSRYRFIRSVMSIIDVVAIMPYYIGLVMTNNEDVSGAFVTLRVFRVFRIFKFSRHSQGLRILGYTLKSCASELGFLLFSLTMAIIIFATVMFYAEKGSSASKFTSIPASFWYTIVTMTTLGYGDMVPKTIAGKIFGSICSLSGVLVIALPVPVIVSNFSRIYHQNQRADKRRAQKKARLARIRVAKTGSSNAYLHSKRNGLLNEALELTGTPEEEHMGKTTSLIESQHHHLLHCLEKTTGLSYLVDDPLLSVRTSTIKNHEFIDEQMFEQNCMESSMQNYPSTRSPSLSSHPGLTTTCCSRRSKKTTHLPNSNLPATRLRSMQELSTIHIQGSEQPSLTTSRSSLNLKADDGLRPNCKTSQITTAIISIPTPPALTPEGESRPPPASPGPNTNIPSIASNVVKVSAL
# [18] = target: Voltage-dependent L-type calcium channel subunit alpha-1C (Homo sapiens, UniProt Q13936); assay: Inhibition of CaV1.2 (unknown origin)
# [19] = target: T5, G protein-activated inward rectifier potassium channel 1 (Homo sapiens, UniProt P48549); assay: Inhibition of Kir3.1 (unknown origin)
# T5 sequence (P48549 whole entry): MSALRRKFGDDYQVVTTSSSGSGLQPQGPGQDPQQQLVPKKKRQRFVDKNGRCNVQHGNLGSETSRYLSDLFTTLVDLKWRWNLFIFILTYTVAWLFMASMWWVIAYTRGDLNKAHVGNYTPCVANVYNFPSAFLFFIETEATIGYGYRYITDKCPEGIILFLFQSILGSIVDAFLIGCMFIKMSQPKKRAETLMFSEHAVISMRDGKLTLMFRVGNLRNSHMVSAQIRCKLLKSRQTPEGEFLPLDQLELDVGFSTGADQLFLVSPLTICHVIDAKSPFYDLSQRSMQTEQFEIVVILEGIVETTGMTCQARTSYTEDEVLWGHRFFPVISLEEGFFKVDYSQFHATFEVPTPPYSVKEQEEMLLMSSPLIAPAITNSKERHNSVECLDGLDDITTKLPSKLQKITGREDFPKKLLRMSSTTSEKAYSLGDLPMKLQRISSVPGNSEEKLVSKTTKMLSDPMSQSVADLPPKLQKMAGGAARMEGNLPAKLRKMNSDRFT
# [20] = Cardiotoxicity in dog assessed as blockade of sodium channel by measuring changes in ECG at higher dose; type: toxicity, Canis lupus familiaris; details: in vivo
Structure (SMILES),CL renal [1] [mL/min/kg],dose excreted [2] [%],clearance [3] [mL/min/kg],IC50 [4] [µM],Drug metabolism (Cytochrome P450 3A4),IC50 [7] [µM],microsomal CLint [8] [µL/min/mg],chromatographic logD [9],further results
CCCN(CCC)[C@H](c1ccccn1)[C@@H](c1ccccn1)N(CCOC)C[C@H](C)O,2.5,11,21,2.7,,,,,Cp(f) (Oryctolagus cuniculus): 0.22 µM
COCCN(C[C@H](C)O)[C@H](c1ccccn1)[C@@H](c1ccccn1)N1C2CCC1CC(OC)C2 (stereo not given in full),7.1,28,25,5.6,,,,,
c1ccc([C@H]([C@@H](c2ccccc2)N2CCCCC2)N2CCCCC2)cc1,,,,0.41,Metabolite_Detected,1.4,14,4,Stability [5]: Unstable; IC50 [6]: > 33 µM; IC50 (Cytochrome P450 2D6): 0.13 µM
CCCN(CC)[C@H](c1ccccn1)[C@@H](c1ccccn1)N(CCOC)C[C@H](C)CO,2.7,11,25,10,,,,,
c1ccc([C@H]([C@H](c2ccccn2)N2CCCCC2)N2CCCCC2)nc1,,,,1.4,Metabolite_Detected,,412,4.6,pKa [10]: 8.7
CCCN(CCC)[C@H](c1ccccn1)[C@@H](c1ccccn1)N(CCC)C[C@H](O)CO,0.19,5.1,6.1,1.7,,> 33,,,Drug uptake(free) [11]: 4%; IC50 [12]: 4.1 µM; IC50 [6]: > 33 µM; inhibition at 33 µM (hERG (KCNH2)): 37%; IC50 [13]: 0.06 µM; inhibition [14]: 13%; IC50 [15]: 19 µM; inhibition [16]: 14%; Cp(f) (Canis familiaris): 0.48 µM; IC50 [17]: 11 µM; IC50 [18]: > 33 µM; Cp(f) (Oryctolagus cuniculus): 0.15 µM; IC50 [19]: 4.1 µM
CCCN(CC)[C@H](c1ccccn1)[C@@H](c1ccccn1)N(CC)CCC,0.7,6.9,16,3.2,Metabolite_Detected,60,23,3.3,Stability [5]: Stable; IC50 [6]: > 33 µM; IC50 (Cytochrome P450 2D6): 5.4 µM
CCCN(CCC)[C@H](c1ccccn1)[C@@H](c1ccccn1)N(CCC)CCC,,,,0.22,Metabolite_Detected,> 33,58,4.6,IC50 (Cytochrome P450 2D6): > 20 µM
c1ccc([C@@H]([C@H](c2ccccn2)N2CCCCC2)N2CCCCC2)nc1,,,,4.8,Metabolite_Detected,,< 5,2.2,pKa [10]: 10.4
CCCN(CC)[C@H](c1ccccn1)[C@@H](c1cccc(C#N)c1)N(CCOC)C[C@H](C)CO,2.1,4.4,44,4.8,,,,,IC50 [13]: 0.39 µM
CCCN(C[C@H](C)O)[C@H](c1ccccn1)[C@@H](c1ccccn1)N1C2CCCC1CC2,0.3,12,3,3.4,,,,,Activity [20]: Toxic; Cp(f) (Oryctolagus cuniculus): 0.057 µM
CCCN(CCC)[C@H](c1ccccn1)[C@@H](c1ccccn1)N(C[C@@H](C)O)C[C@@H](C)O,5.5,19,16,2.1,,,,,Cp(f) (Oryctolagus cuniculus): 0.29 µM
c1ccc([C@H]([C@@H](c2ccccn2)N2CCCCC2)N2CCCCC2)nc1,,,,2.2,Metabolite_Detected,17,< 5,2.2,IC50 [6]: > 33 µM; pKa [10]: 10.4; IC50 (Cytochrome P450 2D6): > 20 µM
CCCN(CC)[C@@H](c1ccccn1)[C@H](c1cccc(C#N)c1)N(CCOC)C[C@@H](C)CO,1.8,4.7,37,7.3,,,,,IC50 [13]: 0.26 µM
